Data set [1] is described as follows: Metabolic stability in human microsomes. The class given is ADME, Microsome.
Data set [2] is described as follows: Metabolic stability in mouse microsomes. The class given is ADME, Microsome.
The nature of data set [3]: Solubility of the compound. It counts as physicochemical.
The test system of data set [4] is Mus musculus. In words: Antidiabetic activity in db/db C57BLKS mouse assessed as reduction of plasma glucose level at 200 mg/kg, po administered 4 hrs after food removal measured after 6 hrs postdose relative to control. Further details: scale not given: the % may be the effect or the level left. It counts as functional. Put shortly:
(§1)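 Fifteen-week-old male C57BLKS db/db mice were kept under controlled feeding and block-randomized on baseline blood glucose and body weight. They received a single oral dose at 4 mL/kg in 0.5% Tween 80 / 0.5% hydroxyethylcellulose 4 h after morning food removal. Blood glucose was read from tail-tip blood with a handheld meter at 0, +2, +4 and +6 h. Data are mean ± SEM; percent change is versus vehicle.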

For data set [5], the system named is Mus musculus. Description: Antidiabetic activity in db/db C57BLKS mouse assessed as increase of liver glycogen level at 200 mg/kg, po administered 4 hrs after food removal measured after 6 hrs postdose relative to control. It counts as functional. The gist of the method:
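Male db/db mice on C57BLKS background, 15 weeks old, kept under controlled feeding and block-randomized on blood glucose and body weight. Dosed orally 4 h after morning food removal at 4 mL/kg in vehicle (0.5% Tween 80, 0.5% hydroxyethylcellulose). Liver glycogen was taken 6 h post-dose and compared with vehicle-treated mice.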

The test system of data set [6] is Mus musculus. In words: Antidiabetic activity in db/db C57BLKS mouse assessed as reduction of plasma glucose level at 200 mg/kg, po administered 4 hrs after food removal measured after 2 hrs postdose (Rbv = 22.73 +/- 0.73 mM). It counts as functional. The gist of the method:
as §1

The test system of data set [7] is Mus musculus. In words: Antidiabetic activity in db/db C57BLKS mouse assessed as reduction of plasma glucose level at 200 mg/kg, po administered 4 hrs after food removal measured after 4 hrs postdose (Rbv = 26.58 +/- 1.09 mM). It counts as functional. Put shortly: as §1
In data set [8] the test system is Mus musculus. Description: Antidiabetic activity in db/db C57BLKS mouse assessed as reduction of plasma glucose level at 200 mg/kg, po administered 4 hrs after food removal measured after 6 hrs postdose (Rbv = 23.84 +/- 0.98 mM). The class given is functional. The gist of the method: as §1
Data set [9] deals with Mus musculus. Description: Hepatotoxicity in db/db C57BLKS mouse assessed as changes in normal appearance at 200 mg/kg, po. The class given is toxicity, organism-based. More on the design: dose 200 mg/kg, route oral. To be noted: in vivo. Put shortly:
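After a single oral dose in 15-week-old male db/db (C57BLKS) mice, livers were inspected for colour and hypertrophy, and liver weight was compared with vehicle-treated mice.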

Data set [10] addresses T1, Fructose-1,6-bisphosphatase 1 (Mus musculus, UniProt Q9QXD6).
T1 sequence (Q9QXD6 whole entry): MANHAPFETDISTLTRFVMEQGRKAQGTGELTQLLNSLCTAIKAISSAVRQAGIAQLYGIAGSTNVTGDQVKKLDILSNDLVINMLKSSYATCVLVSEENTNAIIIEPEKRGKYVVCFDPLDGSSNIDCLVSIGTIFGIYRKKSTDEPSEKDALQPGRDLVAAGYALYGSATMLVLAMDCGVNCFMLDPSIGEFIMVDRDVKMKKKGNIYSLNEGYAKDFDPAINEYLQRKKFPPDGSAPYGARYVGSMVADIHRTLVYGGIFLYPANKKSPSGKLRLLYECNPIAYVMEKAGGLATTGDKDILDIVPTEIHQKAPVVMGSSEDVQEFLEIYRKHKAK
In words: Inhibition of mouse liver fructose-1,6-bisphosphatase.

For the next data set, the system named is Hepatocyte. In words: Reduction of glucose production in mouse hepatocytes after 6 hrs by glucose oxidase assay. It counts as functional, cell-based. The gist of the method: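 Primary mouse hepatocytes (25,000 cells/well) were grown 24 h at 37 °C in DMEM with 10% FBS. They were then starved 24 h in glucose-free RPMI with 1% FBS to deplete glycogen and washed with PBS. Cells were exposed to inhibitor for 6 h at 37 °C in PBS with 0.1% BSA, 20 mM lactate and 2 mM pyruvate. Glucose released into the supernatant was measured by glucose oxidase (Amplex Red).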

Values after ≈ are worked out from the molar mass of the structure shown.

Take `CC(=O)OCCc1sc(S(=O)(=O)NC(=O)Nc2cc(C(F)(F)F)c(F)c(N)n2)cc1C`: the Stability result in [1] and in data set [2] was “Unstable” throughout. Besides, the solubility (as a rule, the dissolved amount per volume that the medium holds) in data set [3] worked out at 160 µg/mL (≈ 330 µM). Moreover, the Activity was 16% in the data set on Mus musculus [4]; 21% in the data set on Mus musculus [5]; 27.59 mM in the data set with Mus musculus [6]; 23.31 mM in the data set on Mus musculus [7]; 20.09 mM in the data set on Mus musculus [8]; “Non-toxic” with Mus musculus [9]. Further, in data set [10], the concentration for half-maximal inhibition (IC50) (commonly the midpoint of a concentration-inhibition curve) amounted to 3.5 µM. Moreover, the 50% effective concentration (EC50) (commonly the concentration at which the effect is half-maximal) in the data set with Hepatocyte worked out at 2.7 µM.

(Values after ChEMBL document CHEMBL1777715, “Orally active aminopyridines as inhibitors of tetrameric fructose-1,6-bisphosphatase” (Bioorg Med Chem Lett, 2011).)
